For one assay, the target named is WspR (Pseudomonas aeruginosa, UniProt Q9HXT9). In words: EnzChek pyrophosphate assay. Type of assay: biochemical. The essentials:
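C-terminally 6×His-tagged WspR is expressed in E. coli BL21(DE3) in LB with 100 μg ml−1 ampicillin at 37 °C, then induced at A600 1.0 with 1 mM IPTG at 18 °C for 12–16 h. Cells are sonicated and the protein is purified by IMAC (500 mM imidazole elution), then Superdex 200 SEC in 25 mM Tris-HCl pH 7.4, 100 mM NaCl, 1 mM DTT. Pyrophosphate released from GTP-to-c-di-GMP conversion is read by EnzChek.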

The target of another assay is tDGC-R158A (Thermotoga maritima, UniProt Q9X2A8, R158A). Briefly: EnzChek pyrophosphate assay. The class given is biochemical. As to conditions: substrate GTP. The essentials:
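C-terminally 6×His-tagged T. maritima tDGC-R158A is expressed in E. coli BL21(DE3) with kanamycin at 37 °C and induced at OD600 0.8 with 0.8 mM IPTG at 25 °C for 4 h. It is French-press lysed and purified on Ni-NTA with a 20–500 mM imidazole gradient in Tris-HCl pH 8.0. Pyrophosphate from GTP conversion is read by a high-throughput-adapted EnzChek assay, giving % inhibition versus untreated enzyme.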

pIC50: −log10 of the molar value.

As usually defined, the pIC50 is the IC50 on a negative log10 scale, so that one unit is a factor of ten. Lower therefore signals a high IC50. As to `CN(CCCn1c2c(c(=O)[nH]c1=O)CSCC2)S(=O)(=O)c1ccc(N)cc1` [LP 4010], the pIC50 against WspR was 3.99. The “% Inhibition of tDGC-R158A” value on tDGC-R158A (200 µM) is 20.5%. On WspR, `CCOc1ccc(/C=N/NC(=O)c2cc(O)c(O)c(O)c2)cc1CN1CC2CC(C1)c1cccc(=O)n1C2` (stereo not drawn) [LP 3134, N′-((1E)-{4-ethoxy-3-[(8-oxo-1,5,6,8-tetrahydro-2H-1,5-methanopyrido[1,2-a][1,5]diazocin-3(4H)-yl)methyl]phenyl}methylene)-3,4,5-trihydroxybenzohydrazide] had a pIC50 of 4.35. For the same compound, on tDGC-R158A (100 µM), the “% Inhibition of tDGC-R158A” value came out at 72.1%. As for `CC(=O)c1c(O)c(C)c(O)c(Cc2c(O)c3c(c(C(=O)/C=C/c4ccccc4)c2O)OC(C)(C)C=C3)c1O` [LP 1062, (E)-1-[6-[(3-acetyl-2,4,6-trihydroxy-5-methylphenyl)methyl]-5,7-dihydroxy-2,2-dimethyl-2H-1-benzopyran-8-yl]-3-phenyl-2-propen-1-one], the pIC50 against WspR is 4.14.

In turn, `Cc1cc2c(C(C)C)c(O)c(O)c(C=O)c2c(O)c1-c1c(C)cc2c(C(C)C)c(O)c(O)c(C=O)c2c1O` [LP 3145, 1,1′,6,6′,7,7′-hexahydroxy-5,5′-diisopropyl-3,3′-dimethyl-2,2′-binaphthalene-8,8′-dicarbaldehyde] had a pIC50 against WspR of 4.15.

Values taken from publication PMC4120261 (Biofouling, 2013).
